From ChEMBL document CHEMBL5705900, “PF-06463922 is a potent and selective next-generation ROS1/ALK inhibitor capable of blocking crizotinib-resistant ROS1 mutations” (Proc Natl Acad Sci U S A, 2015)
Activity calls are given as the source filed them. No cut-off for these calls is given here.

Assays:
[1] = molecular target: T1, Proto-oncogene tyrosine-protein kinase ROS (Homo sapiens, UniProt P08922); test: Binding affinity to recombinant human ROS1 assessed as inhibition constant in presence of ATP by microfluidic mobility shift assay
T1 sequence (P08922 whole entry): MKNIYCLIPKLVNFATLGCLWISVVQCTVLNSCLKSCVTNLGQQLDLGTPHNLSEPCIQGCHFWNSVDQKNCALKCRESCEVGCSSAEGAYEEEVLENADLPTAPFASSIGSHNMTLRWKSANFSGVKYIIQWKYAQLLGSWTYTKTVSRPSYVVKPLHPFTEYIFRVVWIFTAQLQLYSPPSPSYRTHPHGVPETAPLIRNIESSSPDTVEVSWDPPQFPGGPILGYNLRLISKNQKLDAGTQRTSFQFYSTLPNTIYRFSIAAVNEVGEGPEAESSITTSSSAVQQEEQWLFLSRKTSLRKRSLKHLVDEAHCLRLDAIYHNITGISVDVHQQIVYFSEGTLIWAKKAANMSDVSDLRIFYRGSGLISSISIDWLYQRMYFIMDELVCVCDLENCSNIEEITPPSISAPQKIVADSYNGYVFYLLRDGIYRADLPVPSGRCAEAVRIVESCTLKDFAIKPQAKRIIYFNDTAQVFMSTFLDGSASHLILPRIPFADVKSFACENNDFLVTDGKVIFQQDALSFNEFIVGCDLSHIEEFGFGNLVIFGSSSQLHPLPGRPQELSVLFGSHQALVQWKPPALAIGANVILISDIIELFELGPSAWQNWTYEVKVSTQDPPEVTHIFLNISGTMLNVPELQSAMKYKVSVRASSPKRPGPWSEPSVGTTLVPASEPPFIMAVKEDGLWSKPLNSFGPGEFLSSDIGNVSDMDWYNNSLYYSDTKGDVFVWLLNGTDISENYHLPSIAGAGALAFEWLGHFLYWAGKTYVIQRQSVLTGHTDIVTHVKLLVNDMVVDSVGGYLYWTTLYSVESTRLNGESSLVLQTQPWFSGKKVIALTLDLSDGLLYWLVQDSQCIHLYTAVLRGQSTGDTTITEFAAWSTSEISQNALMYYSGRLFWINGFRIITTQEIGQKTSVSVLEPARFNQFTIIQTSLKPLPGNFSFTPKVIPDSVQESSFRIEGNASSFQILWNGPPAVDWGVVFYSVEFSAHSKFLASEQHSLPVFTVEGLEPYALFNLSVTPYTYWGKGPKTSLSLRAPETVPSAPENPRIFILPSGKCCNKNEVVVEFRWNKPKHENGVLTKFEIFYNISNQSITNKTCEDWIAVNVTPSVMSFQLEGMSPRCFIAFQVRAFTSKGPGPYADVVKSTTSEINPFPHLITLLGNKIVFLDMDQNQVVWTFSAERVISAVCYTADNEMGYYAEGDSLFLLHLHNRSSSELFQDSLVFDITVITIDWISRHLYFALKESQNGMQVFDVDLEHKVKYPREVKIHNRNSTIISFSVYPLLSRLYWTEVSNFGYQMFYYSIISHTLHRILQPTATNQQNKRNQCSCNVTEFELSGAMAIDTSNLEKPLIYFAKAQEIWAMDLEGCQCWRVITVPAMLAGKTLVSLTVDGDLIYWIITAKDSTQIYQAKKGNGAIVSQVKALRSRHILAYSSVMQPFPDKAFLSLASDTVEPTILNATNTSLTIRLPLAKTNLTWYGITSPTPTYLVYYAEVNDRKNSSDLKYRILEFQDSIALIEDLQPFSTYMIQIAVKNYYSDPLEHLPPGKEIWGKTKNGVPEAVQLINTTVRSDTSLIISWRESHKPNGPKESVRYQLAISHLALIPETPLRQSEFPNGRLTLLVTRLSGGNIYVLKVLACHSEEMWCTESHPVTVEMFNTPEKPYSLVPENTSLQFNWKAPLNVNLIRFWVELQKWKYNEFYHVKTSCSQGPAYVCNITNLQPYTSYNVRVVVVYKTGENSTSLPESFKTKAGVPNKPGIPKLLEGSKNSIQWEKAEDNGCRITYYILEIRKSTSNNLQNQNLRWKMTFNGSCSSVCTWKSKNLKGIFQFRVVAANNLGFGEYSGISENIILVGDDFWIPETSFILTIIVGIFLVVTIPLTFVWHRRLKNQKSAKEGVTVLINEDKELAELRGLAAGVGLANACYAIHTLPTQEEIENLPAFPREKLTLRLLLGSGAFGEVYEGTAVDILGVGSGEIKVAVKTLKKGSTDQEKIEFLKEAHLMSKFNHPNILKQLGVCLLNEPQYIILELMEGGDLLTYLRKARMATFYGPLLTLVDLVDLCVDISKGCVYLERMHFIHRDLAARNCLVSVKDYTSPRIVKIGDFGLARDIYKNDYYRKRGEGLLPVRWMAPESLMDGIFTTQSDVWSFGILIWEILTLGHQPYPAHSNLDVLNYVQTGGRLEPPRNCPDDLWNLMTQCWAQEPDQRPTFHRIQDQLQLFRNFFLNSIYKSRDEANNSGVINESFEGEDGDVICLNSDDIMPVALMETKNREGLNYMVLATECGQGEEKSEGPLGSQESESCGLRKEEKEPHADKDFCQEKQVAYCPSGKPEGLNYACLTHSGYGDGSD

[2] = system: Proto-oncogene tyrosine-protein kinase ROS (Homo sapiens), P08922 [L2026M]; test: Inhibition of recombinant human ROS1 L2026M mutant in presence of ATP by microfluidic mobility shift assay; settings: dose 0.001-1000 nM
Proto-oncogene tyrosine-protein kinase ROS (Homo sapiens), P08922 [L2026M], sequence (P08922 whole entry L2026M): as the sequence (P08922 whole entry) above, with L2026M counted along it

[3] = molecular target: T1, Proto-oncogene tyrosine-protein kinase ROS; test: Inhibition of recombinant human ROS1 in presence of ATP by microfluidic mobility shift assay; settings: dose 0.001-1000 nM
[4] = system: Proto-oncogene tyrosine-protein kinase ROS (Homo sapiens), P08922 [G2032R]; test: Inhibition of recombinant human ROS1 G2032R mutant in presence of ATP by microfluidic mobility shift assay; settings: dose 0.001-1000 nM
Proto-oncogene tyrosine-protein kinase ROS (Homo sapiens), P08922 [G2032R], sequence (P08922 whole entry G2032R, the tested form may be a part): as the sequence (P08922 whole entry) above, with G2032R counted along it

SLC34A2-ROS1 = SLC34A2-ROS1 (Homo sapiens, UniProt P08922); test: Inhibition of SLC34A2-ROS1 fusion protein expressed in human HCC78 cells assessed as inhibition of phosphorylated ROS1 incubated for 1 hr by ELISA analysis; format: cell-based
[5] = molecular target: T2, H-2 class II histocompatibility antigen gamma chain/Proto-oncogene tyrosine-protein kinase ROS (Mus musculus, UniProt Q78DX7); test: Inhibition of CD74-ROS1 expressed in mouse BaF3 cells assessed as inhibition of phosphorylated ROS1 incubated for 1 hr by ELISA analysis; format: cell-based
T2 sequence (Q78DX7 whole entry): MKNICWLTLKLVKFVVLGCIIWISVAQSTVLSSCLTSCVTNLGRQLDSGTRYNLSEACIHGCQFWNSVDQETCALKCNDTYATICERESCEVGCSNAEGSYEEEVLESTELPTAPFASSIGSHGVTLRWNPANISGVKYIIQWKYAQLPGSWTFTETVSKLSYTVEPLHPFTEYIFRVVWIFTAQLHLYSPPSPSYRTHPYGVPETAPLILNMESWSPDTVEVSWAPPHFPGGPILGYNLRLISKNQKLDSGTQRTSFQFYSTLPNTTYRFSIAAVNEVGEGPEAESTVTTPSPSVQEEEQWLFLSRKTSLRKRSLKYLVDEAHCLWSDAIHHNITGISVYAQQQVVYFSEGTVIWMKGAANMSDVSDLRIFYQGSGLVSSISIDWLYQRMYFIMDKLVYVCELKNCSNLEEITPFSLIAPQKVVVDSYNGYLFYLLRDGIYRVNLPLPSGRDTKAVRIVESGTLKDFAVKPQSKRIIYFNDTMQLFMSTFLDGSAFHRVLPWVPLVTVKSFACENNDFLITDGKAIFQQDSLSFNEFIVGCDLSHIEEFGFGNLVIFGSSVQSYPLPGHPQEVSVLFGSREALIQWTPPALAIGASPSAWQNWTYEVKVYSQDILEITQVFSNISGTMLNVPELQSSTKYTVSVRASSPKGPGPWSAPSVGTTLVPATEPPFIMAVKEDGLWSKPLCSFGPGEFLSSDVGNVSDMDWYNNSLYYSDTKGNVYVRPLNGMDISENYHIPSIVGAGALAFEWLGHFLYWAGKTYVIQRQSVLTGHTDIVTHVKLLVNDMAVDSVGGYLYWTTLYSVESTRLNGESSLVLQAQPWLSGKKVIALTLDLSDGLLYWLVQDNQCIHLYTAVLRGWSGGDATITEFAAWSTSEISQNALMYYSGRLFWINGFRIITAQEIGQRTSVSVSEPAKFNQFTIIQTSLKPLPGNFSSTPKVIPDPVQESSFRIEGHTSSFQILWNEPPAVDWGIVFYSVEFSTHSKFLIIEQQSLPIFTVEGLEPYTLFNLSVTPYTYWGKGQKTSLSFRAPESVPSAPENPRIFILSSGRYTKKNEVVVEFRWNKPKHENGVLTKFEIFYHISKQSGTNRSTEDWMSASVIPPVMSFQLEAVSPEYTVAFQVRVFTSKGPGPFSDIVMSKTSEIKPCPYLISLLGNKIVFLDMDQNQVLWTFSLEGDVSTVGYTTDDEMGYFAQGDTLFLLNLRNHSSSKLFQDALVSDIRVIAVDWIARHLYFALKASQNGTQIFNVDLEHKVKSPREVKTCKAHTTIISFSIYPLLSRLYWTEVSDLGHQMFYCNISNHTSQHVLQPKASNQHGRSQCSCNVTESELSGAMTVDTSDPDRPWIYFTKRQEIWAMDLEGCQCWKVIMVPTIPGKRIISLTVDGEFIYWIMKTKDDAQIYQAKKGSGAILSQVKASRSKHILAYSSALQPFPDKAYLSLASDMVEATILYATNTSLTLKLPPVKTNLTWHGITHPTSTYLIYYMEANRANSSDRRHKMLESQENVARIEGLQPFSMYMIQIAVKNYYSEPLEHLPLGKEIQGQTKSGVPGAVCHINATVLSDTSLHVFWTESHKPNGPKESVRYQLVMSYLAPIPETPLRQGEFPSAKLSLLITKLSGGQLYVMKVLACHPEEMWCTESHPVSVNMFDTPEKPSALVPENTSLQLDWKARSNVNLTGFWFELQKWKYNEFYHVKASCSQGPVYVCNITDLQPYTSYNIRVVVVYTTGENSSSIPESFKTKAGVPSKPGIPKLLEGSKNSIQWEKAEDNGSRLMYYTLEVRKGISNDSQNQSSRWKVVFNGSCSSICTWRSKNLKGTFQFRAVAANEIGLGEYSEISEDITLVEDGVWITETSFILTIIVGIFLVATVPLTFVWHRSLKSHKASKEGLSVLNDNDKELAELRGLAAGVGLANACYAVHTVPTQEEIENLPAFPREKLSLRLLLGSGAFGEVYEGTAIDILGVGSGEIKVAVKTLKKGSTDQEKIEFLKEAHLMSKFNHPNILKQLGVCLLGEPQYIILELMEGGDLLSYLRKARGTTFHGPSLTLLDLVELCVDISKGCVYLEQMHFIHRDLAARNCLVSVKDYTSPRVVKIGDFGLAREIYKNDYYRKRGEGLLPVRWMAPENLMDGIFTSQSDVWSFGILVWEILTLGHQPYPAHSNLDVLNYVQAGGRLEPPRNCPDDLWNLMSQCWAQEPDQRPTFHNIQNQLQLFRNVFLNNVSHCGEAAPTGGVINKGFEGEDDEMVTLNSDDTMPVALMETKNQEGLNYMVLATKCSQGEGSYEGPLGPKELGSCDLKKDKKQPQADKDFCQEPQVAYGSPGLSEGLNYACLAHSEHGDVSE
T2 sequence (P04441 whole entry, further chain): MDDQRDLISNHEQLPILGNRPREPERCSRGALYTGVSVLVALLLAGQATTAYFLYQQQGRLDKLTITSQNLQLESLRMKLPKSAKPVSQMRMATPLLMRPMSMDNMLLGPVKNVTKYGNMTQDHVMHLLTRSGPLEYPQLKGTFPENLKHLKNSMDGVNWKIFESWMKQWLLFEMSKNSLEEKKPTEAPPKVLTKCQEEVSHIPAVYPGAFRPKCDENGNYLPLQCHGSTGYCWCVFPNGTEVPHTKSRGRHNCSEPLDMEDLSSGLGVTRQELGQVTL
Procedure, shortened: (§1)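 Cells seeded in growth medium with 0.5% serum and incubated overnight; compounds diluted in serum-free medium, added for 1 h, then medium aspirated. Lysates assayed for phospho-ROS1 (Tyr2274) by sandwich ELISA. IC50 from four-parameter concentration-response curve fit. Engineered lines made by retroviral transduction (pMSCV) with puromycin or hygromycin selection for 5 d.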

[6] = Inhibition of CD74-ROS1 G2032R mutant expressed in mouse BaF3 cells assessed as inhibition of phosphorylated ROS1 incubated for 1 hr by ELISA analysis; format: cell-based; settings: BaF3, 1 h
Procedure, shortened: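 BaF3 cells retrovirally engineered to express CD74-ROS1 G2032R, seeded in growth medium with 0.5% serum overnight. Compounds diluted in serum-free medium, added for 1 h, then aspirated. Lysates assayed for phospho-ROS1 (Tyr2274) by sandwich ELISA; IC50 from four-parameter concentration-response curve fit.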

[7] = Inhibition of CD74-ROS1 L2026M mutant expressed in mouse BaF3 cells assessed as inhibition of phosphorylated ROS1 incubated for 1 hr by ELISA analysis; format: cell-based; settings: BaF3, 1 h
[8] = molecular target: T2, H-2 class II histocompatibility antigen gamma chain/Proto-oncogene tyrosine-protein kinase ROS; test: Inhibition of CD74-ROS1 expressed in mouse NIH3T3 cells assessed as inhibition of phosphorylated ROS1 incubated for 1 hr by ELISA analysis; format: cell-based; procedure, shortened: as §1
[9] = molecular target: T3, Golgi-associated PDZ and coiled-coil motif-containing protein/Proto-oncogene tyrosine-protein kinase ROS (Mus musculus, UniProt Q78DX7); test: Inhibition of FIG-ROS1 short isoform fusion protein expressed in mouse NIH3T3 cells assessed as inhibition of phosphorylated ROS1 incubated for 1 hr by ELISA analysis; format: cell-based; procedure, shortened: as §1
T3 sequence (Q78DX7 whole entry, other chains not shown, the tested form may be a part, canonical isoform): as the sequence (Q78DX7 whole entry) above

[10] = molecular target: T3, Golgi-associated PDZ and coiled-coil motif-containing protein/Proto-oncogene tyrosine-protein kinase ROS; test: Inhibition of FIG-ROS1 long isoform fusion protein expressed in mouse NIH3T3 cells assessed as inhibition of phosphorylated ROS1 incubated for 1 hr by ELISA analysis; format: cell-based; procedure, shortened: as §1
HCC78 [11] = test: Antiproliferative activity against human HCC78 cells harboring SLC34A2-ROS1 fusion protein assessed as reduction in cell viability incubated for 72 hrs by CellTiter-Glo assay; format: functional, cell-based; settings: HCC78, 72 h
Procedure, shortened: (§2)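 HCC78 NSCLC cells seeded in growth medium with 10% FBS, cultured overnight at 37 °C, then exposed to serial compound dilutions for 72 h at 37 °C. Relative cell number read by CellTiter-Glo luminescence; IC50 from four-parameter concentration-response curve fit.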

BaF3 [12] = test: Antiproliferative activity against mouse BaF3 cells harboring CD74-ROS1 G2032R mutant assessed as reduction in cell viability incubated for 72 hrs by CellTiter-Glo assay; format: functional, cell-based; settings: BaF3, 72 h
Procedure, shortened: (§3)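 BaF3 cells engineered by pMSCV retroviral transduction (puromycin or hygromycin selection, 5 d, pooled populations) with CD74-ROS1 fusion variants. Seeded in growth medium with 10% FBS overnight at 37 °C, then serial compound dilutions for 72 h at 37 °C. CellTiter-Glo for relative cell number; IC50 by four-parameter curve fit.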

BaF3 [13] = test: Antiproliferative activity against mouse BaF3 cells harboring CD74-ROS1 L2026M mutant assessed as reduction in cell viability incubated for 72 hrs by CellTiter-Glo assay; format: functional, cell-based; settings: BaF3, 72 h; procedure, shortened: as §3
[14] = molecular target: Proto-oncogene tyrosine-protein kinase ROS (Homo sapiens, UniProt P08922, L2026M); test: Binding affinity to recombinant human ROS1 L2026M mutant assessed as inhibition constant in presence of ATP by microfluidic mobility shift assay
[15] = system: Proto-oncogene tyrosine-protein kinase ROS (Homo sapiens), P08922 [G2032R]; test: Binding affinity to recombinant human ROS1 G2032R mutant assessed as inhibition constant in presence of ATP by microfluidic mobility shift assay
HCC78 [16] = test: Antiproliferative activity against human HCC78 cells assessed as reduction in cell viability incubated for 72 hrs by CellTiter-Glo assay; format: functional, cell-based; settings: HCC78, 72 h; procedure, shortened: as §2
BaF3 [17] = test: cells; settings: Mus musculus, BaF3, 72 h

Structure (SMILES)	Ki [1]	inhibition [2]	inhibition [3]	inhibition [4]	IC50 (SLC34A2-ROS1)	IC50 [5]	IC50 [6]	IC50 [7]	IC50 [8]	IC50 [9]	IC50 [10]	IC50 (HCC78 [11])	IC50 (BaF3 [12])	IC50 (BaF3 [13])	Ki [14]	Kis [15]	IC50 (HCC78 [16])	IC50 (BaF3 [17])
CCc1cc2c(cc1N1CCC(N3CCOCC3)CC1)C(C)(C)c1[nH]c3cc(C#N)ccc3c1C2=O [ALECTINIB]	2400 nM	Dose-Dependent Effect	Dose-Dependent Effect	inactive	> 1000 nM	> 10000 nM	> 10000 nM	> 10000 nM	> 5000 nM	> 5000 nM	> 5000 nM	> 10000 nM	> 2000 nM	> 2000 nM	2000 nM	> 3000 nM	> 1000 nM	> 2000 nM
Cc1cc(Nc2ncc(Cl)c(Nc3ccccc3S(=O)(=O)C(C)C)n2)c(OC(C)C)cc1C1CCNCC1 [CERITINIB]	–	Dose-Dependent Effect	Dose-Dependent Effect	Dose-Dependent Effect	–	71 nM	> 2000 nM	70 nM	341 nM	488 nM	304 nM	506 nM	> 2000 nM	60 nM	–	–	226 nM	44 nM

Further lines, results first:

Ki [1]	inhibition [2]	inhibition [3]	inhibition [4]	IC50 (SLC34A2-ROS1)	IC50 [5]	IC50 [6]	IC50 [7]	IC50 [8]	IC50 [9]	IC50 [10]	IC50 (HCC78 [11])	IC50 (BaF3 [12])	IC50 (BaF3 [13])	Ki [14]	Kis [15]	IC50 (HCC78 [16])	IC50 (BaF3 [17])	Structure (SMILES)
–	–	–	–	–	1.5 nM	6.4 nM	1.4 nM	–	–	–	–	1.3 nM	1.1 nM	–	–	–	2.3 nM	COc1cc2nccc(Oc3ccc(NC(=O)C4(C(=O)Nc5ccc(F)cc5)CC4)cc3)c2cc1OC [CABOZANTINIB]
–	Dose-Dependent Effect	Dose-Dependent Effect	Dose-Dependent Effect	–	3.9 nM	> 5000 nM	–	11 nM	60 nM	41 nM	21 nM	> 2000 nM	259 nM	–	–	47 nM	18 nM	C[C@@H](Oc1cc(-c2cnn(C3CCNCC3)c2)cnc1N)c1c(Cl)ccc(F)c1Cl [CRIZOTINIB]
–	Dose-Dependent Effect	Dose-Dependent Effect	Dose-Dependent Effect	–	3.8 nM	88 nM	–	5.47 nM	6.1 nM	5.6 nM	19 nM	69 nM	8.6 nM	–	–	21 nM	11 nM	COc1cc2c(Oc3ccc(NC(=O)C4(C(=O)Nc5ccc(F)cc5)CC4)cc3F)ccnc2cc1OCCCN1CCOCC1 [FORETINIB]
